In general, LD50 refers to the dose expected to kill half of the subjects tested. By mortality is commonly meant the percentage killed. Broadly, the Ki is a dissociation constant, usually derived from enzyme kinetics or from competition with a known ligand. Low values mean tighter binding, high ones weaker binding.

A value given as a limit tells only on which side of the number the result lay.

Experiment [1] deals with Musca domestica. In words: Insecticidal activity against Musca domestica (house fly) measured after intrathoracic compound injection in presence of cytochrome P450 inhibitor O-propyl O-(2-propynyl) phenylphosphonate. It counts as functional. The method in brief: (§1)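 Houseflies were first pretreated with the P450 inhibitor O-propyl O-(2-propynyl) phenylphosphonate, then dosed by intrathoracic injection. Lethality was scored 24 h after administration, and the 50% lethal dose was determined.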

The test system of experiment [2] is Musca domestica. In words: Insecticidal activity against Musca domestica (house fly) assessed as mortality at LD50 concentration intrathoracic injection in presence of cytochrome P450 inhibitor O-propyl O-(2-propynyl) phenylphosphonate. It counts as functional. The method in brief:
as §1

Experiment [3] concerns the target T1, Nicotinic acetylcholine receptor alpha 5 subunit (Musca domestica, UniProt A9XFY4).
T1 sequence (A9XFY4 whole entry): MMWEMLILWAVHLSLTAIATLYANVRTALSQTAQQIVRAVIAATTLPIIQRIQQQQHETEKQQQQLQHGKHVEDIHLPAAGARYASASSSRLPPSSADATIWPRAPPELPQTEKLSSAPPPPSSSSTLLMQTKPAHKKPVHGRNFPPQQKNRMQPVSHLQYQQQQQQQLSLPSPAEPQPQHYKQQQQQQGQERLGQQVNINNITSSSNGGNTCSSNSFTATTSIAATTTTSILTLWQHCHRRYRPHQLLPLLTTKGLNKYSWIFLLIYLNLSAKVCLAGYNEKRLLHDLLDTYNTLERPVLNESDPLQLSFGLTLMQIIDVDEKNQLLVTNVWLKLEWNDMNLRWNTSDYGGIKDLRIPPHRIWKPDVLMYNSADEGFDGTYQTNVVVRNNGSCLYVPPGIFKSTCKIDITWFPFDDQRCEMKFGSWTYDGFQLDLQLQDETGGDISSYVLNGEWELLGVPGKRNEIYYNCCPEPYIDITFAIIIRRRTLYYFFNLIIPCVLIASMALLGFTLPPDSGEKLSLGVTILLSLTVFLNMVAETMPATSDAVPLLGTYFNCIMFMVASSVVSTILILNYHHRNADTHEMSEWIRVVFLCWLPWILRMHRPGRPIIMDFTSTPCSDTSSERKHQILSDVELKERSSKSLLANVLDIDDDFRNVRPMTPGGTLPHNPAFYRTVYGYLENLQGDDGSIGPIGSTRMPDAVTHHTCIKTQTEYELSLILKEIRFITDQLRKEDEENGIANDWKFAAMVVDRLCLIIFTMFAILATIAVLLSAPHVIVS
Nature of the experiment: Displacement of [3H]IMI from Musca domestica (house fly) brain nicotinic acetylcholine receptor. In a few lines: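 Native housefly (Musca domestica) brain nAChR preparation with [3H]IMI radioligand at 5 nM (Kd 5.4 nM). IC50 is the molar concentration inhibiting 50% of specific [3H]IMI binding, fitted by iterative nonlinear least-squares regression. Ki derived as IC50/(1 + [L]/Kd).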
Background: In a radioligand displacement assay an active substance lowers the binding of a labelled ligand.

For `CC(C)(CCN1CCN(Cc2ccc(Cl)nc2)/C1=N\[N+](=O)[O-])CCN1CCN(Cc2ccc(Cl)nc2)/C1=N\[N+](=O)[O-]`, the LD50 in the experiment with Musca domestica [1] was greater than 1 mg/kg. Moreover, the mortality in the experiment on Musca domestica [2] was 0%. For the same compound, the inhibition constant (Ki) in experiment [3] worked out at 1460 nM.
Taken in the same sequence, the figures for `O=C(/N=C1/N(CCCCCCCN2CCN(Cc3ccc(Cl)nc3)/C2=N/C(=O)C(F)(F)F)CCN1Cc1ccc(Cl)nc1)C(F)(F)F` were greater than 1 mg/kg, 0% and 2900 nM.
Take `O=[N+]([O-])/N=C1/N(Cc2ccc(Cc3ccc(CN4CCN(Cc5ccc(Cl)nc5)/C4=N\[N+](=O)[O-])cc3)cc2)CCN1Cc1ccc(Cl)nc1`: in the experiment on Musca domestica [1], the LD50 was greater than 1 mg/kg. Further, the mortality with Musca domestica [2] was determined as 0%. Moreover, in experiment [3], the Ki amounted to 17000 nM.
For `O=[N+]([O-])/N=C1/N(CCCOCCCN2CCN(Cc3ccc(Cl)nc3)/C2=N\[N+](=O)[O-])CCN1Cc1ccc(Cl)nc1` the same measures were greater than 1 mg/kg, 0% and 2660 nM.
Taken in the same sequence, the figures for `O=[N+]([O-])/N=C1\N(Cc2ccc(Cl)nc2)CCN1Cc1ccccc1-c1ccccc1CN1CCN(Cc2ccc(Cl)nc2)/C1=N\[N+](=O)[O-]` were greater than 1 mg/kg, 10% and 800 nM.
For `O=C(/N=C1/N(CCCCCN2CCN(Cc3ccc(Cl)nc3)/C2=N/C(=O)C(F)(F)F)CCN1Cc1ccc(Cl)nc1)C(F)(F)F` the same measures were greater than 1 mg/kg, 0% and 16000 nM.
Consider `O=[N+]([O-])/N=C1\N(Cc2ccc(Cl)nc2)CCN1Cc1cccc(CN2CCN(Cc3ccc(Cl)nc3)/C2=N\[N+](=O)[O-])n1`, for which the LD50 in the experiment on Musca domestica [1] was greater than 1 mg/kg. The mortality with Musca domestica [2] is 0%. Moreover, in experiment [3], the affinity corresponds to a Ki of 5200 nM.
Taken in the same sequence, the figures for `O=[N+]([O-])/N=C1\N(Cc2ccc(Cl)nc2)CCN1Cc1cncc(CN2CCN(Cc3ccc(Cl)nc3)/C2=N\[N+](=O)[O-])c1` were greater than 1 mg/kg, 10% and 2300 nM.
With `O=[N+]([O-])/N=C1\N(Cc2ccc(Cl)nc2)CCN1Cc1ccc(CN2CCN(Cc3ccc(Cl)nc3)/C2=N\[N+](=O)[O-])s1`, the LD50 in the experiment on Musca domestica [1] turned out to be 1 mg/kg. Besides, in experiment [3], the Ki was found to be 150 nM.
Regarding `O=[N+]([O-])/N=C1/N(CCOCCN2CCN(Cc3ccc(Cl)nc3)/C2=N\[N+](=O)[O-])CCN1Cc1ccc(Cl)nc1`, the LD50 in the experiment on Musca domestica [1] was greater than 1 mg/kg. Also, the mortality in the experiment with Musca domestica [2] is 0%. Also, the inhibition constant (Ki) in experiment [3] was found to be 530 nM.
As for `O=C(CN1CCN(Cc2ccc(Cl)nc2)/C1=N\[N+](=O)[O-])OCCOC(=O)CN1CCN(Cc2ccc(Cl)nc2)/C1=N\[N+](=O)[O-]`, in the experiment on Musca domestica [1], the LD50 is greater than 1 mg/kg. In addition, in the experiment on Musca domestica [2], the mortality was 0%. This compound also returned a Ki in experiment [3] of 1550 nM.
As to `O=[N+]([O-])/N=C1\N(Cc2ccc(Cl)nc2)CCN1Cc1ccc(CN2CCN(Cc3ccc(Cl)nc3)/C2=N\[N+](=O)[O-])o1`, the LD50 in the experiment on Musca domestica [1] is 0.14 mg/kg. Also, in experiment [3], the inhibition constant Ki turned out to be 30 nM.
With `O=[N+]([O-])/N=C1/N(Cc2ccc(CN3CCN(Cc4ccc(Cl)nc4)/C3=N\[N+](=O)[O-])cc2)CCN1Cc1ccc(Cl)nc1`, the LD50 in the experiment on Musca domestica [1] is greater than 1 mg/kg. In the experiment with Musca domestica [2], the mortality is on record as 0%. In experiment [3], the Ki is 2270 nM.
Turning to `O=C(/N=C1/N(CCCCCCCCN2CCN(Cc3ccc(Cl)nc3)/C2=N\C(=O)C(F)(F)F)CCN1Cc1ccc(Cl)nc1)C(F)(F)F`, in the experiment on Musca domestica [1], the LD50 is greater than 1 mg/kg. Besides, in the experiment on Musca domestica [2], the mortality amounted to 0%. In experiment [3], this compound yielded an inhibition constant (Ki) of 26000 nM.
Consider `O=C(/N=C1/N(CCCCCCN2CCN(Cc3ccc(Cl)nc3)/C2=N/C(=O)C(F)(F)F)CCN1Cc1ccc(Cl)nc1)C(F)(F)F`, for which the LD50 in the experiment with Musca domestica [1] is greater than 1 mg/kg. The mortality in the experiment on Musca domestica [2] is 0%. In experiment [3], this compound gave a Ki of 26000 nM.
For `O=[N+]([O-])/N=C1\N(Cc2ccc(Cl)nc2)CCN1Cc1cccc(CN2CCN(Cc3ccc(Cl)nc3)/C2=N\[N+](=O)[O-])c1` the same measures were greater than 1 mg/kg, 0% and 2770 nM.
In the case of `O=[N+]([O-])NC1=NCCN1Cc1ccc(Cl)nc1` [IMIDACLOPRID], the median lethal dose (LD50) with Musca domestica [1] was found to be 0.03 mg/kg. In experiment [3], the inhibition constant (Ki) was determined as 4.6 nM.

These data come from ChEMBL document CHEMBL3045298, “Furan-2,5-dimethylene-tethered bis-imidacloprid insecticide conferring high potency” (J Agric Food Chem, 2010).
